These results are taken from the array DNA melting data of Ke et al. (doi:10.1101/2024.01.08.574731).

Series [1] is described as follows: melting temperature; fluorescence melt of hairpins on a sequencing array, two-state fit, raised by 9.35 °C to match UV melts. Particulars: sodium 0.088 M. The essentials: (§1)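 Melting temperature and folding enthalpy were obtained by bootstrapped two-state fitting. Fits used Cy3 fluorescence of library hairpins with annealed Cy3 and quencher oligos on a sequenced MiSeq flow cell, imaged in 50 mM Na-HEPES pH 8.0, 25 mM NaCl in 2.5 °C steps up to 60 °C and normalised to pre-quench Cy3 and control constructs. Four replicates were combined by inverse-variance weighting, and fitted temperatures were raised by 9.35 °C to match UV melts.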

Series [2] in a line: folding enthalpy; higher = less favourable; fluorescence melt of hairpins on a sequencing array, two-state fit. To be noted: sodium 0.088 M. In outline: as §1

For GGATGAGGAAACTCGTCC (((.(((....))).))), in series [1], the Tm is 50.8 °C. In series [2], the folding enthalpy was -38.4 kcal/mol.
The corresponding values for GGATGCGAAAGCAAATCC ((((((....)))..))) are 47.1 °C and -21 kcal/mol.
The corresponding values for GGATGCGAAAGCAGATCC ((((((....)))..))) are 45.6 °C and -16.1 kcal/mol.
The corresponding values for GGATGCGAAAGCAGTTCC ((((((....)))..))) are 36 °C and -14.3 kcal/mol.
For the sequence GGATGCGGAAACACATCC (((((.(....).))))), the Tm in series [1] worked out at 47.9 °C. Further, the folding enthalpy in series [2] was -44.2 kcal/mol.
The matching figures for GGATGCGGAAACGCATTC (.(((((....))))).): 54.5 °C and -19.2 kcal/mol.
On to GGATGCGGAAACGCGTCC (((.(((....))).))), for which the Tm in series [1] stood at 61.8 °C. In addition, in series [2], the folding enthalpy is -47.5 kcal/mol.
The corresponding values for GGATGCTCGAAAGAGTCC (((..(((....)))))) are 29.1 °C and -12.1 kcal/mol.
Turning to GGATGGGGAAACCCATCC (((((((....))))))), the Tm in series [1] is 66.4 °C. Moreover, the folding enthalpy in series [2] was -46.7 kcal/mol.
With GGATGGGGAAACCTGTCC (((..((....))..))), the Tm in series [1] came out at 41 °C. In addition, the folding enthalpy in series [2] is -29.3 kcal/mol.
The matching figures for GGATGGGGAAACTCATCC (((((.(....).))))): 49.2 °C and -41 kcal/mol.
The matching figures for GGATGGTCGAAAGACTCC (((..(((....)))))): 32.9 °C and -14.2 kcal/mol.
Take GGATGTCCGAAAGGATCC (((..(((....)))))): in series [1], the Tm turned out to be 32.2 °C. Besides, the folding enthalpy in series [2] is -14.3 kcal/mol.
As to GGATGTCGAAAGACGTCC (((.(((....))).))), in series [1], the Tm is 61 °C. Moreover, the folding enthalpy in series [2] was -38.8 kcal/mol.
The corresponding values for GGATGTGGAAACACATCC (((((((....))))))) are 64.5 °C and -42.6 kcal/mol.
The matching figures for GGATGTGGAAACACGTCC (((.(((....))).))): 53 °C and -55.2 kcal/mol.
Consider GGATGTGGAAACGCATTC (.(((.(....).))).), for which the Tm in series [1] is 33.9 °C. Besides, in series [2], the folding enthalpy is -22.9 kcal/mol.
Regarding GGATTACGAAAGTATTCC (((.(((....))).))), the Tm in series [1] came to 44 °C. Further, in series [2], the folding enthalpy is -32.6 kcal/mol.
The corresponding values for GGATTAGCGAAAGCTTCC (((..(((....)))))) are 32.7 °C and -11.1 kcal/mol.
Take GGATTAGGAAACTAGTCC (((.(((....))).))): in series [1], the Tm is 37.2 °C. The folding enthalpy in series [2] was -25.2 kcal/mol.
With GGATTCGAAAGAAATCC ((((((....))).))), in series [1], the Tm was 44 °C. Besides, in series [2], the folding enthalpy is -24.1 kcal/mol.
The matching figures for GGATTCGAAAGAACTCC ((((((....))).))): 36 °C and -22 kcal/mol.
The corresponding values for GGATTCGAAAGAACTTCC ((((((....)))..))) are 28.4 °C and -8.73 kcal/mol.
The corresponding values for GGATTCGAAAGAAGTCC ((((((....))).))) are 36.7 °C and -17.2 kcal/mol.
With GGATTGACGAAAGTCTCC (((..(((....)))))), in series [1], the Tm was 28.4 °C. In addition, the folding enthalpy in series [2] was -13.7 kcal/mol.
On to GGATTGCGAAAGCATTCC (((.(((....))).))), for which the Tm in series [1] is 52.8 °C. For the same sequence, in series [2], the folding enthalpy is -36.2 kcal/mol.
The matching figures for GGATTGGGAAACCAGTCC (((.(((....))).))): 46.9 °C and -31.1 kcal/mol.
The matching figures for GGATTGTCGAAAGACTCC (((..(((....)))))): 30.9 °C and -16 kcal/mol.
For GGATTTGGAAACAGATCC ((((.((....)).)))), the Tm in series [1] amounted to 41.5 °C. The folding enthalpy in series [2] was -30.7 kcal/mol.
GGATTTGGAAACGAATCC (((((.(....).))))): the Tm in series [1] was determined as 46.1 °C. Further, the folding enthalpy in series [2] was -34.9 kcal/mol.
The corresponding values for GGCAAAACGAAAGTTGCC (((..(((....)))))) are 52.7 °C and -38.6 kcal/mol.
With GGCAAAGCGAAAGCTGCC (((..(((....)))))), the Tm in series [1] worked out at 58.5 °C. Besides, in series [2], the folding enthalpy is -31.3 kcal/mol.
The matching figures for GGCAAAGGAAACTTTACC ((.((((....)))).)): 30.1 °C and -27.4 kcal/mol.
The matching figures for GGCAAAGGAAACTTTGCC (((((((....))))))): 62.7 °C and -40.7 kcal/mol.
As to GGCAACCCGAAAGGGGCC (((..(((....)))))), in series [1], the Tm is 55.4 °C. Moreover, in series [2], the folding enthalpy is -23.8 kcal/mol.
Regarding GGCAACCGAAAGGTAGCC (((.(((....))).))), the Tm in series [1] was found to be 62.4 °C. Also, the folding enthalpy in series [2] is -33.6 kcal/mol.
The corresponding values for GGCAACGAAAGTTCGCC ((((((....))).))) are 51.6 °C and -22.9 kcal/mol.
